Laboratory results as given in ChEMBL document CHEMBL1121524, “Studies of hypolipidemic agents. 1. Synthesis and hypolipidemic activities of alkoxycinnamic acid derivatives” (1980).

Legend:
Rattus norvegicus [1] = species: Rattus norvegicus; test: Hypolipidemic activity expressed as percentage decrease in triglyceride in rat, at dosage of 50 mg for 7 days; type: functional
Outline: (§1)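 Male Sprague-Dawley rats, 4 weeks old, kept on CE-2 chow for at least 1 week, then grouped (generally five per group). Compound was mixed into CE-2 powder and fed ad libitum for the stated period; controls received plain CE-2 powder. Diet level is given as mg/100 g (mg%), about equal to mg/kg/day. Total serum triglyceride was measured by the Ryan and Rasho method and reported as percent depression versus control group mean. Significance was p < 0.05.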

Rattus norvegicus [2] = species: Rattus norvegicus; test: Tested for the hypolipidemic activity, expressed as percent decrease in serum cholesterol in rat, at dosage of 50 mg for 7 days; type: functional
Outline: as §1, with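 “cholesterol” for “triglyceride”, “Zak et al.” for “Ryan and Rasho”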

Rattus norvegicus [3] = test: In vivo hypolipidemic activity, expressed as percent decrease in serum triglyceride in rat, at dosage of 20 mg for 7 days.
Rattus norvegicus [4] = test: In vivo hypolipidemic activity, expressed as percent decrease in serum cholesterol in rat, at dosage of 20 mg for 7 days.; type: functional
Outline: as §1, with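 “cholesterol” for “triglyceride”, “Zak et al.” for “Ryan and Rasho”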

Rattus norvegicus [5] = species: Rattus norvegicus; test: Hypolipidemic activity, expressed as percent decrease in serum cholesterol in rat, at dosage of 100 mg for 7 days by Zak et al method; type: functional
Outline: as §1, with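 “cholesterol” for “triglyceride”, “Zak et al.” for “Ryan and Rasho”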

Rattus norvegicus [6] = test: In vivo hypolipidemic activity, expressed as percent decrease in Triglyceride in rat, at dosage of 100 mg for 7 days.; type: functional; outline: as §1

SMILES | Decrease (Rattus norvegicus [1]) [%] | Decrease (Rattus norvegicus [2]) [%] | also measured
CCCCCCCCCCCCCCOc1ccc(/C=C(\C)C(=O)OCC(COC(=O)c2cccnc2)OC(=O)c2cccnc2)cc1 (stereo not given) | 17 | 7 | 
CCCCCCCCCCCCCCOc1cccc(/C=C(\C)C(=O)O)c1 | -11 | -1 | 
CCCCCCCCCCCCCCOc1ccc(/C(C)=C/C(=O)O)cc1 | 41 | 5 | 
C/C(=C\c1ccc(Oc2ccccc2)cc1)C(=O)O |  |  | Decrease (Rattus norvegicus [3]): 15%; Decrease (Rattus norvegicus [4]): 8%
CCCCCCCCCCCCOc1ccc(/C=C/C(=O)OCCCl)cc1 | 46 | 16 | 
CCCCCCCCOc1ccc(/C=C/C(=O)OCCCl)cc1 |  |  | Decrease (Rattus norvegicus [5]): 5%
CCCCCCCCCCCCCCCCCCOc1ccc(/C=C/C(=O)O)cc1 | 9 | 0 | 
CCCCOc1ccc(/C=C/C(=O)OCCCl)cc1 |  |  | Decrease (Rattus norvegicus [6]): 26%; Decrease (Rattus norvegicus [5]): 0%
CCCCCCCCCCCCOc1ccc(/C=C(\C)C(=O)OCC2COC(C)(C)O2)cc1 (stereo not given) | 41 | 16 | 
CCCCCCCCCCCCCCOc1ccc(/C=C/C(=O)O)cc1 | 0 | 7 | 
CCCCCCCCOc1ccc(/C=C/C(=O)OCCOC(=O)/C=C/c2ccc(OCCCCCCCC)cc2)cc1 | 9 | 4 | 
CCCCCCCCCCCCCCCCOc1ccc(/C=C/C(=O)OCCS(=O)(=O)[O-])cc1.[Na+] |  |  | Decrease (Rattus norvegicus [6]): 47%; Decrease (Rattus norvegicus [5]): 17%
CCCCOc1ccc(/C=C/C(=O)OCCS(=O)(=O)[O-])cc1.[Na+] |  |  | Decrease (Rattus norvegicus [6]): 9%; Decrease (Rattus norvegicus [5]): -1%
CCCCCCCCCCCCCCOc1ccc(/C=C/C(=O)OCCO)cc1 | 24 | 10 | 
CCCCCCCCCCCCOc1ccc(/C=C(\C)C(=O)OCc2cccnc2)cc1 | 60 | 24 | 
C=C(C)C(=O)OCCCOC(=O)/C=C/c1ccc(OCCCCCCCCCCCCCCCC)cc1 |  |  | Decrease (Rattus norvegicus [6]): 0%; Decrease (Rattus norvegicus [5]): 16%
CCCCCCCCCCCCCCOc1ccc(/C=C(\C)C(=O)OCC2COC(C)(C)O2)cc1 (stereo not given) | 2 | 9 | 
C/C(=C\c1ccc(-c2ccc(Cl)cc2)cc1)C(=O)OCC(O)CO (stereo not given) | 18 | 11 | 
CCCCCCCCCCCCCOc1ccc(/C=C(\C)C(=O)O)cc1 | -4 | 13 | 
C=C(C)C(=O)OCCOC(=O)/C=C/c1ccc(OCc2ccccc2)cc1 |  |  | Decrease (Rattus norvegicus [6]): 33%; Decrease (Rattus norvegicus [5]): 13%
C=C(C)C(=O)OCCOC(=O)/C=C/c1ccc(OCCCCCCCC)cc1 |  |  | Decrease (Rattus norvegicus [6]): -11%; Decrease (Rattus norvegicus [5]): 16%
CCCCCCCCCCCCOc1ccc(/C=C/C(=O)OCC(O)CO)cc1 (stereo not given) | 38 | 17 | 
CCCCCCCCCCCCOc1ccc(/C=C/C(=O)O)cc1 | 52 | 15 | 
CCCCCCCCCCCCCCCCOc1ccc(/C=C/C(=O)OCCBr)cc1 |  |  | Decrease (Rattus norvegicus [6]): 6%; Decrease (Rattus norvegicus [5]): 7%
CCCCCCCCCCCCCCCCCCOc1ccc(/C=C/C(=O)OCCCCl)cc1 | 3 | 9 | 

SMILES | Decrease (Rattus norvegicus [1]) [%] | Decrease (Rattus norvegicus [2]) [%] | also measured
CCCCCCCCCCOc1ccc(/C=C(\C)C(=O)OCC(O)CO)cc1 (stereo not given) | 52 | 10 | 
CCCCCCCCCCCCCOc1ccc(/C=C(\C)C(=O)OCC(O)CO)cc1 (stereo not given) | 53 | 30 | 
COc1ccc(/C=C/C(=O)OCCCl)cc1 |  |  | Decrease (Rattus norvegicus [5]): 0%
CCCCCCCCCCCCCCOc1ccc(/C=C(\C)C(=O)OC)cc1 | 44 | 10 | 
CCCCOc1ccc(/C=C/C(=O)OCCBr)cc1 |  |  | Decrease (Rattus norvegicus [6]): 26%; Decrease (Rattus norvegicus [5]): 9%
CCCCCCCCCCOc1ccc(/C=C/C(=O)O)cc1 | 18 | 9 | 
CCCCCCCCCCCCCCOc1ccc(/C=C(\C)C(=O)OCC(O)COC(=O)c2cccnc2)cc1 (stereo not given) | 33 | 4 | 
CCCCCCCCCCCCOc1ccc(/C=C(\C)C(=O)OCCCl)cc1 | 42 | 21 | 
C=C(C)C(=O)OCCOC(=O)/C=C/c1ccc(OCCCCCCCCCCCC)cc1 | 34 | 13 | 
C=C(C)C(=O)OCCOC(=O)/C=C/c1ccc(OCCCC)cc1 | 17 | 9 | 
CCCCCCCCCCCCCCCCCCOc1ccc(/C=C(\C)C(=O)OCCCCl)cc1 | 11 | 0 | 
CCCCCCCCCCCCCCCCCCOc1ccc(/C=C(\C)C(=O)OCCCO)cc1 | 14 | 13 | 
C=CC(=O)OCCOC(=O)/C=C/c1ccc(OCCCCCCCCCCCCCCCC)cc1 |  |  | Decrease (Rattus norvegicus [5]): 6%
C/C(=C\c1ccc(-c2ccccc2)cc1)C(=O)OCC(O)CO (stereo not given) | -17 | 16 | 
CCCCCCCCCCCCCCCCOC(=O)/C=C/c1ccc(OCCCCCCCCCCCCCCCC)cc1 | 27 | 11 | 
CCCCCCCCCCOc1ccc(/C=C/C(=O)OCC(O)CO)cc1 (stereo not given) | 14 | -3 | 
C=C(C)C(=O)OCCOC(=O)/C=C(\C)c1ccc(OCCCCCCCCCCCCCCCC)cc1 |  |  | Decrease (Rattus norvegicus [6]): 12%; Decrease (Rattus norvegicus [5]): 11%
C=COC(=O)/C=C/c1ccc(OCCCCCCCC)cc1 |  |  | Decrease (Rattus norvegicus [5]): -6%
CCCCCCCCCCCCCCCCOc1ccc(/C=C(\C)C(=O)OCC2COC(C)(C)O2)cc1 (stereo not given) | 3 | 1 | 
C/C=C/C(=O)OCCOC(=O)/C=C/c1ccc(OCCCCCCCCCCCCCCCC)cc1 |  |  | Decrease (Rattus norvegicus [6]): 11%; Decrease (Rattus norvegicus [5]): 3%
CCCCCCCCOc1ccc(/C=C(\C)C(=O)OCC(O)CO)cc1 (stereo not given) | 21 | 8 | 
CCCCCCCCCCCCCCCCOc1ccc(/C=C/C(=O)OCC(COC(=O)CCC)OC(=O)CCC)cc1 (stereo not given) | 36 | 8 | 
CCCCCCCCCCCCCCOc1ccc(/C=C(\C)C(=O)OCCOC(=O)/C(C)=C/c2ccc(OCCCCCCCCCCCCCC)cc2)cc1 | -9 | -1 | 
CCCCCCCCOc1ccc(/C=C(\C)C(=O)OCc2ccccc2)cc1 | 18 | 5 | 
CCCCCCCCCCCCCCCCCCOc1ccc(/C=C(\C)C(=O)OCC(O)CO)cc1 (stereo not given) | 3 | -1 | 

SMILES | Decrease (Rattus norvegicus [1]) [%] | Decrease (Rattus norvegicus [2]) [%] | also measured
CCCCCCCCCCCCCCOc1ccc(/C=C(\C)C(=O)OCC(O)COC(=O)/C(C)=C/c2ccc(OCCCCCCCCCCCCCC)cc2)cc1 (stereo not given) | 6 | 6 | 
CCCCCCCCCCCCOc1ccc(/C=C(\C)C(=O)OCC(COC(=O)c2ccccc2)OC(=O)c2ccccc2)cc1 (stereo not given) | 47 | 3 | 
CCCCCCCCCCCCCCOc1ccc(/C=C(\C)C(=O)OCC(COC(C)=O)OC(C)=O)cc1 (stereo not given) | 41 | 4 | 
CCCCCCCCCCCCCCOc1ccc(/C=C/C(=O)OCC(O)CO)cc1 (stereo not given) | 24 | 26 | 
CCCCCCCCCCCCCCOc1ccc(/C=C(\C)C(=O)OC(CO)CO)cc1 | 38 | 9 | 
CCCCCCCCCCOc1ccc(/C=C(\C)C(=O)O)cc1 | 43 | 16 | 
CCCCCCCCCCCCCCOc1ccc(/C=C/C(=O)OCCCl)cc1 | -1 | 11 | 
CCCCCCCCOc1ccc(/C=C(\C)C(=O)O)cc1 | 8 | 10 | 
CCCCOc1ccc(/C=C/C(=O)OCCO)cc1 |  |  | Decrease (Rattus norvegicus [6]): 26%; Decrease (Rattus norvegicus [5]): 9%
CCCCCCCCCCCCCCOc1ccccc1/C=C(\C)C(=O)O | 7 | -9 | 
CCCCCCCCCCCCCCCCOc1ccc(/C=C(\C)C(=O)Oc2ccccc2)cc1 | 46 | 12 | 
O=C(/C=C/c1ccc(OCc2ccccc2)cc1)OCCCl |  |  | Decrease (Rattus norvegicus [5]): -3%
CCCCCCCCCCCCCCCCCCOc1ccc(/C=C(\C)C(=O)O)cc1 | -54 | -12 | 
C=CCOc1ccc(/C=C/C(=O)OCCCl)cc1 |  |  | Decrease (Rattus norvegicus [6]): 26%; Decrease (Rattus norvegicus [5]): -9%
CCCCCCCCCCCCOc1ccc(/C=C(\C)C(=O)OCCS(=O)(=O)[O-])cc1.[Na+] | 63 | 27 | 
CCCCCCCCCCCCCCCCOc1ccc(/C=C(\C)C(=O)OCC(COC(=O)/C(C)=C/c2ccc(OCCCCCCCCCCCCCCCC)cc2)OC(=O)/C(C)=C/c2ccc(OCCCCCCCCCCCCCCCC)cc2)cc1 (stereo not given) | 9 | 0 | 
C=C(C)C(=O)OCCOC(=O)/C(C)=C/c1ccc(OCCCCCCCCCCCC)cc1 | 43 | 17 | 
O=C(/C=C/c1ccc(Oc2ccccc2)cc1)OCCCl |  |  | Decrease (Rattus norvegicus [3]): 21%; Decrease (Rattus norvegicus [4]): 18%
CCCCCCCCCCCCCCOc1ccc(/C=C(\C)C(=O)OCCN(C)C)cc1.Cl | 35 | 8 | 
CCCCOc1ccc(/C=C/C(=O)OCCN2CCCCC2)cc1.Cl |  |  | Decrease (Rattus norvegicus [6]): 2%; Decrease (Rattus norvegicus [5]): 3%
O=C(O)/C=C/c1ccc(Oc2ccccc2)cc1 | 34 | 15 | Decrease (Rattus norvegicus [3]): 14%; Decrease (Rattus norvegicus [4]): 14%
CCCCCCCCCCCCCCOc1ccc(/C=C(\C)C(=O)OCC(O)CO)cc1 (stereo in doubt; 98) | 9 | -2 | 
CCOC(=O)C(C)(C)Oc1ccc(Cl)cc1 [CLOFIBRATE] | 35 | 14 | Decrease (Rattus norvegicus [6]): 41%; Decrease (Rattus norvegicus [5]): 22%
